Source: PubChem BioAssay
Runt-CBFb FRET – inhibitors of RUNX1 Runt–CBFb binding, primary screen, biochemical, FRET, Cerulean-Runt, Venus-CBFb, uHTS | Runt-related transcription factor 1 (Homo sapiens) + Core-binding factor subunit beta … | Cerulean-Runt/Venus-CBFb FRET ratio 530/480, 1 h | inhibition, % at 20 µM | 0.46% of 220,000 active | AID 1496, 2009;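 active = inhibition over about 50% at 20 µM in the single-dose screen, limit read from the data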;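 also: 0% = DMSO wells and 100% = excess unlabeled CBFb competitor control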
Target sequence (Q01196 whole entry, looked up): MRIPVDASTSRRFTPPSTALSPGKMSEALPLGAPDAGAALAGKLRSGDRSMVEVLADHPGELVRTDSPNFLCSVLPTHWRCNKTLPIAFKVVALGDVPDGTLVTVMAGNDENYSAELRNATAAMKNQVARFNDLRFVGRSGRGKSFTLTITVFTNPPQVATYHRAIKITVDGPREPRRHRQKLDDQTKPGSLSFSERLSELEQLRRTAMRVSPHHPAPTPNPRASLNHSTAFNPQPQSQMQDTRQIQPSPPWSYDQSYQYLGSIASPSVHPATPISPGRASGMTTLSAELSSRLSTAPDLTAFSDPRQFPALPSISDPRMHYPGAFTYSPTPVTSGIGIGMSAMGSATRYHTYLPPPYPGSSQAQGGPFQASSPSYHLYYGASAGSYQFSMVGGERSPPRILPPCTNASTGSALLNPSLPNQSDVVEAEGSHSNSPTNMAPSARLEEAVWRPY
Target sequence (Q13951 whole entry, looked up): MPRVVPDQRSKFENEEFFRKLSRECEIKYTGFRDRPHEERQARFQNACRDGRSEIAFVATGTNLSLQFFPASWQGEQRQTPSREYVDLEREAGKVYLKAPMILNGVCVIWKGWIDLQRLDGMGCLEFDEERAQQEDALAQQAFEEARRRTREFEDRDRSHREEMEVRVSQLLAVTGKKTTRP
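System: Cerulean-labeled Runt domain protein | Quantity: 100 nM of each labeled protein | Schedule: 1 h compound exposure, room temperature | Detection: Fluorescence energy transfer, 422 nm excitation, 530/480 nm emission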
RanGTP-Impb inh – inhibitors of RanGTP-importin-beta interaction, primary screen, biochemical, FRET, CFP-Ran, YFP-importin-beta, homogeneous | Ran GTPase (GTP-bound) - importin-beta complex | cell-free CFP-Ran/YFP-importin-beta FRET ratio | inhibition, % (concentration not given with the values) | 1.1% of 300,000 active | AID 2216, 2009;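 active = more than half of the replicate wells show a fall in the fluorescence ratio signal beyond about 16%, limit read from the data, passing the limit was not always enough; inconclusive = exactly half of the replicate wells pass the set limit; inactive = fewer than half of replicates pass the limit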;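 also: 0% = DMSO wells and 100% = Ran loaded with GDP instead of GTP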
Runt-SMMHC FRET – inhibitors of RUNX1 Runt–CBFb-SMMHC binding, primary screen, biochemical, FRET, Cerulean-Runt, Venus-CBFb-SMMHC, uHTS; 0.74% of 220,000 active; Cerulean-Runt/Venus-CBFb-SMMHC FRET ratio 530/480, 1 h; inhibition, % at 20 µM; Runt-related transcription factor 1 (Homo sapiens) + Core-binding factor subunit beta …; AID 1434, 2008;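 active = mean inhibition across duplicate retests at 20 µM reaching about 50%, limit read from the data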;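 also: 0% = DMSO wells and 100% = wells with excess untagged CBFb-SMMHC; inhibitors lower the FRET ratio by blocking Runt binding to CBFb-SMMHC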
Hck Nef HTS – inhibitors of Nef-activated human Hck kinase, primary screen, biochemical, Z-Lyte FRET, 384-well, Hck-YEEI; Tyrosine-protein kinase HCK (Homo sapiens), P08631; Recombinant Hck-YEEI plus Nef, Z-Lyte FRET kinase assay; inhibition, % at 20 µM; 0.68% of 220,000 active; AID 463187, 2010;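 active = Hck-Nef kinase inhibition above about 50%, limit read from the data; inactive = inhibition below that limit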;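 also: 0% = DMSO with Hck plus Nef and 100% = Hck alone without Nef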
* marks the source's active call; other numbers are inactive results; ? = inconclusive; . = not tested or not shown. The list is not random: actives were taken first. Their share in the collection is about 1.7%.

SMILES	Runt-CBFb FRET	RanGTP-Impb inh	Runt-SMMHC FRET	Hck Nef HTS
COCCn1c(CCC(=O)O)ccc1-c1cccs1	31.4	6.2	55.1*	6.0
CCN(CC)c1ccc(/C=C(\C#N)C(=O)NCc2ccco2)cc1	18.8	.	59.6*	6.7
COc1ccc(C(CNC(=O)C(Cc2ccccc2)NC(N)=O)N(C)C)cc1 (centres undefined)	.	1.7	.	.
COc1cc(/C=c2\s/c(=C\C(=O)C(C)(C)C)[nH]c2=O)cc(OC)c1OC	-20.2	-0.7	-62.7	22.5
N=c1c(S(=O)(=O)c2ccccc2)cc2c(=O)n3ccccc3nc2n1Cc1ccco1	12.5	85.1*	.	22.2
c1csc(CNc2ncnc3nc[nH]c23)c1	3.9	2.1	-4.1	2.9
COc1ccc(C(=O)Nc2nnc(CC(=O)N/N=C/c3ccc(O)cc3O)s2)cc1	.	108.4*	.	.
Cc1ccc(CN2CCN(CC(=O)N=Nc3c(O)[nH]c4ccccc34)CC2)cc1	-2.6	-2.2	2.5	1.9
CCN(CC)CCCNCC(=O)Nc1ccc2c(c1)CCC2	0.1	4.9	0.6	2.2
CCn1c2ccccc2c2cc(NC(=O)COC(=O)c3ccc(NC(=O)CC#N)cc3)ccc21	.	-0.1	.	.
O=C(c1cnn(C(=O)c2ccccc2)c1)c1ccccc1O	-0.5	4.5	3.3	62.2*
N#Cc1cc(O)c(-n2nnc3ccccc32)cc1C#N	0.3	-2.1	-5.1	16.2
COc1ccc(Cn2c(-c3ccc(OC)cc3)nc3c(c(=O)c4ccccc4n3C)c2=O)cc1	-4.7	5.7	-1.6	2.9
CCC(=O)Nc1cccc(C2=NOC3(C2)C[C@@H](C(N)=O)N(C(=O)C(c2ccccc2)c2ccccc2)C3)c1 (some centres undefined)	-2.7	26.3*	-0.4	24.7
Cc1ccc(S(=O)(=O)NC(C)C(=O)N2CCOCCOCCOCCOCC2)cc1 (centres undefined)	.	-1.0	.	.
O=c1[nH]c(Nc2ccc(F)cc2)cc2ccccc12	13.3	53.7*	15.0	8.3
COC(=O)C1=CN(C2CC2)C=C(C(=O)OC)C1c1ccc(C(=O)OC)cc1	106.8*	52.2*	60.3*	22.3
COc1c(OC2OC(C(=O)O)C(O)C(O)C2O)cc(O)c2c(=O)cc(-c3ccccc3)oc12 (centres undefined)	12.6	4.4	12.3	19.6
CCOC(=O)c1c(NC(=O)C(C)Sc2cccc[n+]2[O-])sc2c1CCN(Cc1ccccc1)C2 (centres undefined)	111.6*	.	81.1*	4.8
CCCn1nc(NC(=O)C2CCCO2)c2cc3ccc(C)cc3nc21 (centres undefined)	18.0	20.9*	29.1	28.3
CNC(=O)c1cc2c(=O)n3cc(C)ccc3nc2n(C(C)C)c1=N	11.1	180.7*	41.0	170.9*
CCc1cc(=O)oc2c(CNCc3ccccc3F)c(O)c(Cl)cc12	.	35.9*	.	.
CCCC(=O)Nc1nn(CCC)c2nc3ccccc3cc12	7.7	7.6	3.8	14.1
COCCNc1oc(/C=C/c2ccccc2)nc1C#N	9.5	1.5	32.8	67.0*
N#C/C(=C\c1cccs1)c1nc2ccccc2[nH]1	0.6	1.4	-3.4	-4.3
SMILES	Runt-CBFb FRET	RanGTP-Impb inh	Runt-SMMHC FRET	Hck Nef HTS
COc1cc(C(=O)Nc2cccc(S(=O)(=O)N3CCCC3)c2)cc(OC)c1C	2.7	1.3	0.5	13.2
CCOC(=O)c1c(NC(=O)CC)sc2c1CCN(Cc1ccccc1)C2	.	89.0*	.	.
N#C/C(=C\c1ccc(N2CCOCC2)o1)C(=O)NCCc1ccccc1	14.3	53.4*	93.7*	10.5
Cc1cc(C)c[n+](-c2[nH]c(=O)sc2/C=N/N=C(\N)[S-])c1	4.9	-0.7	0.7	3.3
CCCCCOC(=O)c1c(N)n(CCOC)c2nc3ccccc3nc12	36.3	6.0	114.5*	41.1
CCOc1ccc(NC(=O)/C(C#N)=C/c2cn(CC(=O)O)c3ccccc23)cc1	.	3.3	.	.
CC(C)OC(=O)CC(=O)CSc1nc2c(cc1C#N)CCCCCC2	49.5	-2.1	78.5*	2.5
Cc1ccc(S(=O)(=O)NCCCN2CCOCC2)cc1C	-3.6	9.0	-0.3	-6.7
Cc1cc(NCc2ccco2)nc2cc(O)ccc12	32.5	30.3*	76.4*	14.1
Cc1c(O)ccc2c(-c3ccccc3)cc(=O)oc12	.	-5.1	.	.
Cc1cc(NC(=O)C(=O)c2cn(C)c3ccccc23)no1	1.1	2.1	0.8	15.5
